# Assay results as given in ChEMBL document CHEMBL4190245, “Caffeic Acid Phenethyl Ester from the Twigs of Cinnamomum cassia Inhibits Malignant Cell Transformation by Inducing c-Fos Degradation” (J Nat Prod, 2017).
# Calls of active or inactive are those of the source. The calls are words filed in the database; no cut-off is given here.
# Key:
# Mus musculus [1] = organism: Mus musculus; assay: Inhibition of EGF-induced c-fos mRNA expression in mouse JB6 P+ cells at 0.5 to 1 uM preincubated for 1 hr followed by EGF stimulation and measured after 15 mins by real-time PCR method; type: functional, cell-based
# How it was run: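 Compound given 1 h before EGF (10 ng/mL); total RNA extracted 15 min later, reverse-transcribed and c-fos quantified by SYBR Green real-time PCR (95 °C 10 min, then 40 cycles of 95 °C 15 s and 59 °C 1 min); n = 3.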
# Mus musculus [2] = organism: Mus musculus; assay: Inhibition of ERK phosphorylation at T202/Y204 residue in EGF-stimulated mouse JB6 P+ cells at 0.5 to 1 uM preincubated for 1 hr followed by EGF stimulation and measured after 15 mins by Western blot method
# How it was run: (§1)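 JB6 P+ cells were serum-starved 24 h, pretreated 1 h with compound (0.5 and 1 μM), then stimulated with EGF (10 ng/mL) and harvested after 15 min. Lysates (10−60 μg protein) were run on SDS-PAGE and immunoblotted for phospho or total proteins, with chemiluminescent detection.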
# Mus musculus [3] = organism: Mus musculus; assay: Induction of proteasome-mediated c-fos degradation in EGF-stimulated mouse JB6 P+ cells assessed as inhibition of c-fos phosphorylation at S32 residue at 0.5 to 1 uM preincubated for 1 hr followed by EGF stimulation and measured after 15 mins by Western blot method; how it was run: as §1
# [4] = Cytotoxicity against mouse JB6 P+ cells up to 10 uM after 24 to 48 hrs by CellTiter96 AQueous one solution assay; type: cell-based
# How it was run: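 JB6 P+ cells seeded, incubated overnight, then switched to 0.1% FBS MEM and compound added; viability read by MTS reagent at 24 and 48 h; triplicate samples, means ± standard deviation.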
# Mus musculus [5] = organism: Mus musculus; assay: Induction of proteasome-mediated c-fos degradation in EGF-stimulated mouse JB6 P+ cells assessed as reduction in c-fos protein level at 1 uM preincubated for 1 hr followed by EGF stimulation for 15 mins by Western blot method; how it was run: as §1
# Mus musculus [6] = organism: Mus musculus; assay: Inhibition of EGF-induced mouse JB6 P+ cells transformation after 12 days by microscopy based soft agar assay; type: functional
# How it was run: (§2)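 Soft agar: 8 × 10^3 cells/mL in 0.3% BME top agar with 10% FBS, compound and EGF or TPA, layered over 0.5% agar in BME with 10% FBS and the same additions; kept 1 to 2 weeks at 37 °C in 5% CO2, colonies counted by microscope; triplicate means ± SD.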
# [7] = target: Transcription factor Jun (Mus musculus) (UniProt P05627); assay: Effect on phosphorylated c-jun in EGF-stimulated mouse JB6 P+ cells at 0.25 to 1 uM preincubated for 1 hr followed by EGF stimulation
# How it was run: (§3)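 The TransAM AP-1 family ELISA was run on cell extracts: wells coated with AP-1 binding oligonucleotide, probed with a c-Fos or p-c-Jun specific primary antibody, then an HRP secondary, and absorbance read at 450 nm; n = 3.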
# Mus musculus [8] = organism: Mus musculus; assay: Inhibition of RSK phosphorylation at T359/S363 residue in EGF-stimulated mouse JB6 P+ cells at 0.5 to 1 uM preincubated for 1 hr followed by EGF stimulation and measured after 15 mins by Western blot method; how it was run: as §1
# Mus musculus [9] = organism: Mus musculus; assay: Induction of proteasome-mediated c-fos degradation in EGF-stimulated mouse JB6 P+ cells assessed as reduction in total c-fos protein level at 0.5 to 1 uM preincubated for 1 hr followed by EGF stimulation and measured after 15 mins by Western blot method; how it was run: as §1
# Mus musculus [10] = organism: Mus musculus; assay: Inhibition of EGF-induced cell cycle progression in mouse epidermal JB6 P+ cells assessed as reduction in accumulation at G2/M phase at 0.25 to 1 uM preincubated for 1 hr followed by EGF challenge and measured after 24 hrs by propidium iodide staining-based FACS analysis; type: functional
# How it was run: (§4)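 Seeded at 1.5 × 10^5 cells per 60 mm dish, starved 24 h in 0.1% FBS MEM, pretreated 1 h with compound, then EGF (10 ng/mL) for 24 h; cells fixed in cold 70% ethanol overnight, stained with RNase A and propidium iodide for 30 min at room temperature, analysed by flow cytometry; n = 3.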
# Mus musculus [11] = organism: Mus musculus; assay: Induction of proteasome-mediated c-fos degradation in EGF-stimulated mouse JB6 P+ cells assessed as reduction in c-fos activity at 0.25 to 1 uM preincubated for 1 hr followed by EGF stimulation; how it was run: as §3
# Mus musculus [12] = organism: Mus musculus; assay: Inhibition of EGF-induced cell cycle progression in mouse epidermal JB6 P+ cells assessed as accumulation at G1 phase at 0.25 to 1 uM preincubated for 1 hr followed by EGF challenge measured after 24 hrs by propidium iodide staining-based FACS analysis; type: functional; how it was run: as §4
# Mus musculus [13] = organism: Mus musculus; assay: Induction of proteasome-mediated c-fos degradation in EGF-stimulated mouse JB6 P+ cells assessed as reduction in c-fos protein level at 1 uM preincubated for 1 hr followed by EGF stimulation for 15 mins in presence of 10 uM proteasome inhibitor MG132 by Western blot method
# How it was run: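 Cells serum-starved 24 h, pretreated with MG132 (10 μM) plus compound (0.5 and 1 μM), collected 15 min after EGF (10 ng/mL); lysates immunoblotted for c-Fos.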
# Mus musculus [14] = organism: Mus musculus; assay: Inhibition of TPA-induced mouse JB6 P+ cells transformation after 14 days by microscopy based soft agar assay; type: functional; how it was run: as §2
# Mus musculus [15] = organism: Mus musculus; assay: Inhibition of CREB phosphorylation at S133 residue in EGF-stimulated mouse JB6 P+ cells at 0.5 to 1 uM preincubated for 1 hr followed by EGF stimulation and measured after 15 mins by Western blot method; how it was run: as §1
# Mus musculus [16] = organism: Mus musculus; assay: Inhibition of TPA-induced mouse JB6 P+ cells transformation at 0.25 to 2 uM after 14 days by microscopy based soft agar assay; type: functional; how it was run: as §2
# Mus musculus [17] = organism: Mus musculus; assay: Induction of proteasome-mediated c-fos degradation (unknown origin) expressed in TPA-stimulated mouse JB6 P+ cells co-expressing AP1-lucifearse assessed as inhibition of AP-1 activation preincubated for 1 hr followed by TPA stimulation for 4 hrs by luciferase reporter gene assay; type: cell-based
# How it was run: (§5)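 JB6 P+ cells stably carrying an AP-1 luciferase reporter (kept in 5% FBS MEM with 200 μg/mL G418) were starved 24 h in 0.1% FBS MEM, given compound 1 h before EGF (10 ng/mL) or TPA (20 ng/mL), lysed in phosphate/Triton buffer pH 7.8 and read for firefly luciferase; n = 3.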
# Mus musculus [18] = organism: Mus musculus; assay: Induction of proteasome-mediated c-fos degradation (unknown origin) expressed in EGF-stimulated mouse JB6 P+ cells co-expressing AP1-lucifearse assessed as inhibition of AP-1 activation preincubated for 1 hr followed by EGF stimulation for 4 hrs by luciferase reporter gene assay; type: cell-based; how it was run: as §5
# Mus musculus [19] = organism: Mus musculus; assay: Inhibition of EGF-induced mouse JB6 P+ cells transformation at 0.25 to 2 uM after 12 days by microscopy based soft agar assay; type: functional; how it was run: as §2
# Mus musculus [20] = organism: Mus musculus; assay: Inhibition of EGF-induced cell cycle progression in mouse epidermal JB6 P+ cells assessed as accumulation at G1 phase at 0.5 to 1 uM preincubated for 1 hr followed by EGF challenge measured after 24 hrs by propidium iodide staining-based FACS analysis; type: functional; how it was run: as §4
# Mus musculus [21] = organism: Mus musculus; assay: Inhibition of EGF-induced cell cycle progression in mouse epidermal JB6 P+ cells assessed as reduction in accumulation at G2/M phase at 0.5 to 1 uM preincubated for 1 hr followed by EGF challenge and measured after 24 hrs by propidium iodide staining-based FACS analysis; type: functional; how it was run: as §4
# Sequence of Transcription factor Jun (Mus musculus) (P05627 whole entry): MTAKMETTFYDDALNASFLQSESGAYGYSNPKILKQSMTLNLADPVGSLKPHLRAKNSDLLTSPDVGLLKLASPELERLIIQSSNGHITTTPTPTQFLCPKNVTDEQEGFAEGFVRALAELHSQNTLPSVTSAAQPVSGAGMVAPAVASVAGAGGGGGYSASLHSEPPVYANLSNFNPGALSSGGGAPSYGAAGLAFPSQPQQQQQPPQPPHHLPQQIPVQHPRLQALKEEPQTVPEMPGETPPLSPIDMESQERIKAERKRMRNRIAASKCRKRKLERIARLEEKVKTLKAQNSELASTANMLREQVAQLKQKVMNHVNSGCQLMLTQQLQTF
smiles,measurement,setting,value
O=C(/C=C/c1ccc(O)c(O)c1)OCCc1ccccc1 [CAFFEIC ACID PHENETHYL ESTER],inhibition,Mus musculus [1],inactive
same,inhibition,Mus musculus [2],inactive
same,Activity,Mus musculus [3],Active
same,Activity,[4],Non-Toxic
same,Activity,Mus musculus [5],Active
same,inhibition,Mus musculus [6],Dose-dependent effect
same,Activity,[7],inactive
same,inhibition,Mus musculus [8],inactive
same,Activity,Mus musculus [9],Active
same,inhibition,Mus musculus [10],Active
same,Activity,Mus musculus [11],Active
same,inhibition,Mus musculus [12],Active
same,Activity,Mus musculus [13],inactive
same,inhibition,Mus musculus [14],Dose-dependent effect
same,inhibition,Mus musculus [15],inactive
O=C(O)/C=C/c1ccc(O)c(O)c1 [CAFFEIC ACID],inhibition,Mus musculus [16],inactive
same,Activity,Mus musculus [3],inactive
same,Activity,[4],Non-Toxic
same,Activity,Mus musculus [17],inactive
same,Activity,Mus musculus [9],inactive
same,Activity,Mus musculus [18],inactive
same,inhibition,Mus musculus [19],inactive
same,inhibition,Mus musculus [20],inactive
same,inhibition,Mus musculus [21],inactive
